Published values of several laboratories.
Lines come from different studies, so protocols differ.
CYP3A7: Cytochrome P450 3A7 (CYP3A7, Homo sapiens, UniProt P24462)

For `Cc1ccc(Cn2cc(C(=O)NN)c(=O)c3cc(Oc4ccccc4)ccc32)cc1`, the compound remaining was 96% (metabolic stability; male CD-1 mouse, liver microsomes; 1 µM, 30 min).
For `Cc1cnc(C(=O)N[C@H]2CCCCC/C=C\[C@@H]3C[C@@]3(C(=O)NS(=O)(=O)C3CC3)NC(=O)[C@@H]3C[C@@H](Oc4nc5ccccc5c5ccccc45)CN3C2=O)cn1`, the KI (inactivation) was 4.66 µM (CYP3A7; enzyme activity, inhibitor; pH 7.4, with preincubation).
`O=c1[nH]cnc2c1ncn2[C@H]1CC[C@@H](CO)O1` gave a CC50 of > 50 µg/mL (MT4; cell growth or viability, MTT; 5 days).
`C=C[C@@H]1C[C@]1(NC(=O)[C@@H]1C[C@@H](Oc2ncc(OC)c3ccc(Cl)cc23)CN1C(=O)[C@@H](NC(=O)OC(C)(C)C)C(C)(C)C)C(=O)NS(=O)(=O)C1CC1` has an inhibition of ≥ 50% (CYP3A7; enzyme activity, inhibitor, fluorescence; 20 µM, 10 min, pH 7.4).
`N#C[C@@]12C[C@@H]1[C@@H](n1cnc3c(N[C@@H](C4CCC4)C4CC4)nc(I)nc31)[C@H](O)[C@@H]2O` has a compound remaining of 72.9% (metabolic stability; rat, liver microsomes; 1 h).
With `CC(C)(C)OC(=O)N[C@H]1CCCCC/C=C\[C@@H]2C[C@@]2(C(=O)NS(=O)(=O)C2CC2)NC(=O)[C@@H]2C[C@@H](OC(=O)N3Cc4cccc(F)c4C3)CN2C1=O` the inhibition was ≥ 50% (CYP3A7; enzyme activity, inhibitor, fluorescence; 20 µM, 10 min, pH 7.4).
`C[C@@H](N)CN(C)c1ccc(Nc2cc(NC3CC3)n3ncc(C#N)c3n2)cc1-n1cnnc1` gave a compound remaining of 84% (metabolic stability; male CD-1 mouse, liver microsomes; 5 µM, 30 min, pH 7.4).
`COc1c(-c2ccc3cc(NS(C)(=O)=O)ccc3c2)cc(-n2ccc(=O)[nH]c2=O)cc1C(C)(C)C` gave an inhibition of ≥ 50% (CYP3A7; enzyme activity, inhibitor, fluorescence; 20 µM, 10 min, pH 7.4).
`N#Cc1cnn2c(NC3CC(F)(F)C3)cc(Nc3cccc(-n4cnnc4)c3)nc12` has a compound remaining of 75% (metabolic stability; male CD-1 mouse, liver microsomes; 5 µM, 30 min, pH 7.4).
With `O=[N+]([O-])c1ccc(/C=N/c2c(-c3ccccc3)nc3ccc(Cl)cn23)cc1` the CC50 was > 125 µg/mL (MT4; cell growth or viability, MTT; 5 days).
`N#Cc1cnn2c(NC3CC3)cc(Nc3ccc(N4CCC[C@H](N)C4)c(-n4cnnc4)c3)nc12` gave a compound remaining of 98% (metabolic stability; male CD-1 mouse, liver microsomes; 5 µM, 30 min, pH 7.4).
`Cc1ccnc2c1NC(=O)c1cccnc1N2C1CC1` has a CC50 of > 4 µg/mL (MT4; cell growth or viability, MTT; 5 days).
